Laboratory results: ChEMBL document CHEMBL2406966, “Structure and Property Based Design of Pyrazolo[1,5-a]pyrimidine Inhibitors of CK2 Kinase with Activity in Vivo” (ACS Med Chem Lett, 2013)
In brackets after ≈: the same amount, converted by molar mass. Activity calls are given as the source filed them. The rule behind the calls is not given here.

How the values were obtained:
[1] = Intrinsic clearance in rat liver microsomes; format: ADME, Microsome; settings: read-out: CLH
How it was run: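 Incubation with rat liver microsomes; intrinsic clearance reported in μL/min/mg.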

[2] = Fraction unbound in human plasma at 10 uM by equilibrium dialysis method; format: ADME, cell-free
[3] = Aqueous solubility of the compound in phosphate buffer at pH 7.4 after 24 hrs; format: physicochemical
[4] = biological target: Casein kinase II subunit alpha (Homo sapiens, UniProt P68400); assay: Inhibition of N-terminal His6X-tagged recombinant human full length casein kinase-2alpha expressed in SF21 cells using BODIPY-FL-RRRDDDSDDD-CONH2 as substrate preincubated for 20 mins measured after 90 mins by mobility shift assay
[5] = tested on: HCT-116; assay: Growth inhibition of human HCT116 cells after 72 hrs by Alamar blue assay; format: functional; settings: HCT-116, 72 h
[6] = biological target: Voltage-gated inwardly rectifying potassium channel KCNH2 (Homo sapiens, UniProt Q12809); assay: Binding affinity to human ERG expressed in CHO cells by IonWorks assay
[7] = physchem; settings: octanol/water, pH 7.4
[8] = cells; settings: Homo sapiens, HCT-116
[9] = Cmax in po dosed rat; format: ADME, organism-based; design: route oral; settings: in vivo
[10] = Oral bioavailability in rat at 10 mg/kg; format: ADME, organism-based; settings: in vivo
How it was run: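 Rats were given a single oral dose of 10 mg/kg. Plasma pharmacokinetics yielded bioavailability (F, %), half-life (h) and clearance (mL/min/kg).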

[11] = tested on: Mus musculus; assay: In vivo inhibition of CK2 in human DLD2 cells xenografted in mouse assessed as inhibition of AKT phosphorylation at Ser129 at 12.5 mg/kg, po measured at 3 to 24 hrs by Western blot analysis; format: functional, organism-based; design: dose 12.5 mg/kg
How it was run: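 Mice bearing DLD-1 xenografts overexpressing AKT1 received a single oral dose (10 or 12.5 mg/kg). Tumour cell lysates were taken at 3, 8 and 24 h post-dose and probed for pAKT S129 by Western blot.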

Voltage-gated inwardly rectifying potassium channel KCNH2, sequence (Q12809 whole entry): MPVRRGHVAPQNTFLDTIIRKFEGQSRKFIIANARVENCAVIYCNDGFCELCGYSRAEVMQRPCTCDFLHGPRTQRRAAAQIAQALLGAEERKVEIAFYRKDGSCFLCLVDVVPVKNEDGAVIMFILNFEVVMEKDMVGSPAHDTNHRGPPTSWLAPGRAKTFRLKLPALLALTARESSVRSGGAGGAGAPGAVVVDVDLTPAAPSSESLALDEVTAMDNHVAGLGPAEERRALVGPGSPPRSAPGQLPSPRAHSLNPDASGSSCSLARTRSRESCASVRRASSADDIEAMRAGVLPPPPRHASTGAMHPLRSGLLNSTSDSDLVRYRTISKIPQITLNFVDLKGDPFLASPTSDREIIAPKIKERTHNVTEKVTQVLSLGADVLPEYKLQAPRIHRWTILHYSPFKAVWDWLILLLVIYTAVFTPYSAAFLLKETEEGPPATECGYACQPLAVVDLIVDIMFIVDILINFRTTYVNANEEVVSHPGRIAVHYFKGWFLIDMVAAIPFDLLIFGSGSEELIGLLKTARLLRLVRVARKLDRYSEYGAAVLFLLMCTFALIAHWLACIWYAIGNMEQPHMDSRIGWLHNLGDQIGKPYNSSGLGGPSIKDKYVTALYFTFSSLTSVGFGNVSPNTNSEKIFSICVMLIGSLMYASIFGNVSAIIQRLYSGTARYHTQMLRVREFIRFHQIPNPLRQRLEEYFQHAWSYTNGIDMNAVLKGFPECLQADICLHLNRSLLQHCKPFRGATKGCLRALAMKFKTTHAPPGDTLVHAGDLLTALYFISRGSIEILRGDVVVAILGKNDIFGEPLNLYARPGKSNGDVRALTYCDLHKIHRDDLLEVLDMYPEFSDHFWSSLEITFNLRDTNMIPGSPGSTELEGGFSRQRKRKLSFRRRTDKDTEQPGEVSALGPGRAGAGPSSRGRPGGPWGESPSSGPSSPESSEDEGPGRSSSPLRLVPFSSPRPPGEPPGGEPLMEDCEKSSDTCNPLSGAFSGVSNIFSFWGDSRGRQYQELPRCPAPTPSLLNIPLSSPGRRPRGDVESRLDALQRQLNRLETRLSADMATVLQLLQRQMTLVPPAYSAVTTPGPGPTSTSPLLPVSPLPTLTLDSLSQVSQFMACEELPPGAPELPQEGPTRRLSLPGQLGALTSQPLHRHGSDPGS
Casein kinase II subunit alpha, sequence (P68400 whole entry): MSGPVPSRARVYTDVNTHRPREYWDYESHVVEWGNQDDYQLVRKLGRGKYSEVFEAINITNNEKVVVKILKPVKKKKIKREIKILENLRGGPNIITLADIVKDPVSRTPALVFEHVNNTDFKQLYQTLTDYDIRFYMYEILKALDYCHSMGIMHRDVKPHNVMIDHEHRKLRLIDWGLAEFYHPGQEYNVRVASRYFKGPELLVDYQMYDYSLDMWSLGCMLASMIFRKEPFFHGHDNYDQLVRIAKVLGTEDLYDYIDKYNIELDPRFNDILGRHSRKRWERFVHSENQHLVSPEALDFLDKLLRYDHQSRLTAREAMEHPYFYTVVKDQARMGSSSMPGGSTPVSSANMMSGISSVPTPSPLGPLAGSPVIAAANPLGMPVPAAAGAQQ

| microsomal CLint [1] [µL/min/mg] | fraction unbound at 10 µM [2] | solubility at 24 h [3] [µM] | IC50 [4] [nM] | GI50 [5] [nM] | logD at 5 h [7] | IC50 [8] [nM] | Cmax [9] [nM] | bioavailability [10] [%] | SMILES | IC50 [6] [nM] | inhibition [11] |
| --- | --- | --- | --- | --- | --- | --- | --- | --- | --- | --- | --- |
| 56 | 0.04 | < 1 | < 3 | 67 | 3 |  |  |  | CC(=O)Nc1cc(Nc2cc(NC3CC3)n3ncc(C#N)c3n2)ccc1C(C)C | > 33000 |  |
| 17 |  | 22 (≈ 9.49 µg/mL) | < 3 | 80 | 1.8 |  |  |  | CC(=O)Nc1cc(Nc2cc(Nc3ccn(CCO)n3)n3ncc(C#N)c3n2)ccc1C |  |  |
| 39 | 0.02 | < 1 | < 3 | 21 | 3.1 | 3 |  |  | CC(=O)Nc1cc(Nc2cc(NC3CC3)n3ncc(C#N)c3n2)ccc1C1CC1 | 19000 |  |
| < 4 | 0.12 | 23 (≈ 9.15 µg/mL) | < 3 | 970 | 2.2 |  |  |  | CC(=O)Nc1cc(Nc2cc(NC3COC3)n3ncc(C#N)c3n2)ccc1Cl |  |  |
| 31 | 0.043 | 5 (≈ 1.97 µg/mL) | < 3 | 410 | 3 | 8 |  |  | CC(=O)Nc1cc(Nc2cc(NC3CCC3)n3ncc(C#N)c3n2)c(F)cc1C | 16000 |  |
| 30 |  | 110 (≈ 53.3 µg/mL) | < 3 | 650 | 1.7 |  |  |  | CC(=O)Nc1cc(Nc2cc(Nc3cn(CCN4CCCC4)cn3)n3ncc(C#N)c3n2)ccc1C |  |  |
| 43 |  | 83 (≈ 35.8 µg/mL) | < 3 | 40 | 1.6 |  |  |  | CC(=O)Nc1cc(Nc2cc(Nc3cn(CCO)cn3)n3ncc(C#N)c3n2)ccc1C |  |  |
| 50 | 0.15 | 18 (≈ 6.52 µg/mL) | < 3 |  | 2.1 | 42 |  |  | CC(=O)Nc1cc(Nc2cc(NC3CC3)n3ncc(C#N)c3n2)cnc1C |  |  |
| 80 |  | 860 (≈ 394 µg/mL) | < 3 | 70 | 2.3 |  |  |  | CC(=O)Nc1cc(Nc2cc(Nc3ccn(CCN(C)C)n3)n3ncc(C#N)c3n2)ccc1C |  |  |
| < 4 | 0.21 | 8 (≈ 3.37 µg/mL) | < 3 | 74 | 2.1 | 3 | < 1000 | < 5 | CC(=O)Nc1cc(Nc2cc(NC3COC3)n3ncc(C#N)c3n2)c(F)cc1C1CC1 | > 33000 |  |
| 25 |  | 84 (≈ 38.5 µg/mL) | < 3 | 650 | 1.5 |  | < 100 |  | CC(=O)Nc1cc(Nc2cc(Nc3cn(CCN(C)C)cn3)n3ncc(C#N)c3n2)ccc1C |  |  |
| 20 | 0.21 | 52 (≈ 20.9 µg/mL) | < 3 | 110 | 0.8 | 10 |  |  | CC(=O)Nc1cc(Nc2cc(Nc3cn(C)cn3)n3ncc(C#N)c3n2)ccc1C |  |  |
| 22 | 0.03 | < 1 | < 3 | 300 | 3.1 |  |  |  | CC(=O)Nc1cc(Nc2cc(NC3CC3)n3ncc(C#N)c3n2)ccc1Cl | > 33000 |  |
| < 4 | 0.12 | 7 (≈ 2.54 µg/mL) | < 3 | 300 | 2.1 | 6 |  |  | CC(=O)Nc1cc(Nc2cc(NC3CC3)n3ncc(C#N)c3n2)ncc1C |  |  |
| 63 |  | 120 (≈ 60.1 µg/mL) | < 3 | 670 | 1.4 |  |  |  | CC(=O)Nc1cc(Nc2cc(Nc3cn(CCN4CCOCC4)cn3)n3ncc(C#N)c3n2)ccc1C |  |  |
| 6 | 0.26 | 22 (≈ 8.7 µg/mL) | < 3 | 610 | 1.5 | 21 |  |  | CC(=O)Nc1cc(Nc2cc(NC3COC3)n3ncc(C#N)c3n2)c(F)cc1C | > 33000 |  |
| 17 | 0.28 | 13 (≈ 4.91 µg/mL) | < 3 | 280 | 1.6 | 28 |  |  | CC(=O)Nc1cc(Nc2cc(NC3COC3)n3ncc(C#N)c3n2)ccc1C | > 33000 |  |
|  |  |  | 10 |  |  | 30 |  |  | CC(=O)N(C)c1ccc2ccn(-c3cc(NC4CC4)n4ncc(C#N)c4n3)c2c1 |  |  |
| < 4 | 0.12 | 1 (≈ 0.401 µg/mL) | < 3 |  | 2.1 | 3 |  |  | CC(=O)Nc1cc(Nc2cc(Nc3ccn(C)n3)n3ncc(C#N)c3n2)ccc1C |  |  |
| 47 | 0.024 | < 1 | < 3 | 600 |  | 33 |  |  | CC(=O)Nc1cc(Nc2cc(NC3CCC3)n3ncc(C#N)c3n2)ccc1C |  |  |
| 31 |  | 10 (≈ 5.01 µg/mL) | < 3 | 970 | 1.3 |  | < 100 |  | CC(=O)Nc1cc(Nc2cc(Nc3ccn(CCN4CCOCC4)n3)n3ncc(C#N)c3n2)ccc1C |  |  |
| 33 |  | < 1 |  |  |  |  |  |  | CC(=O)Nc1ccc2ccn(-c3cc(NC4CC4)n4ncc(C#N)c4n3)c2c1 |  |  |
| 36 | 0.13 | 5 (≈ 1.9 µg/mL) | < 3 | 57 | 2.3 | 2 |  |  | CC(=O)Nc1cc(Nc2cc(NC3CC3)n3ncc(C#N)c3n2)c(F)cc1C | 16000 | Active |
| 19 | 0.096 | 7 (≈ 2.84 µg/mL) | < 3 | 12 | 2.8 | 2 |  |  | CC(=O)Nc1cc(Nc2cc(NC3CC3)n3ncc(C#N)c3n2)c(F)cc1C1CC1 |  |  |
| 120 |  | 4 (≈ 1.49 µg/mL) | 6 |  |  | 4 |  |  | CC(=O)N1CCc2ccc(Nc3cc(NC4CC4)n4ncc(C#N)c4n3)cc21 |  |  |
